One data set has as its system Influenza A virus. Kind of data set: Antiviral activity against Influenza A virus A/PR/8/34 (H1N1) infected in MDCK cells measured after 48 hrs post infection by plaque reduction assay. The class given is functional, organism-based. Particulars: A/Puerto Rico/8/1934(H1N1). The method in brief:
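MDCK cells, 5 x 10⁵/well, grown 24 h at 37 °C, washed in serum-free DMEM, then infected with A/PR/8/34 (Cambridge lineage) at 40 PFU/well for 1 h at 37 °C. Medium held TPCK-trypsin 1 μg/mL and 0.14% BSA, with compound at varied concentrations or DMSO. Overlay was the same medium plus 1.2% Avicel. At 48 h cells were formaldehyde-fixed and toluidine-blue stained. Plaques were counted against DMSO (100%).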

Data set [1] can be described thus: Cytotoxicity against MDCK cells assessed as reduction in cell viability after 48 hrs by MTT assay. The class given is cell-based, Canis lupus familiaris. Particulars: dog. The method in brief:
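MDCK cells, 2 x 10⁴/well, grown 24 h, then exposed to serial compound dilutions or DMSO in DMEM/10% FBS for 48 h at 37 °C. MTT (5 mg/mL in PBS) was added for 4 h, then cells were lysed in solubilization solution overnight at 37 °C and read at 620 nm.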
A general note: Tetrazolium assays rely on reduction of a dye to a coloured formazan, in cell work by metabolically active cells.

The target in data set [2] is PA/PB1 (Influenza A virus (A/Puerto Rico/8/1934(H1N1)), UniProt P03431+P03433). Kind of data set: Inhibition of Influenza A virus 6His-tagged PA (239 to 716 residues)/GST-tagged PB1 (1 to 25 residues) protein-protein interaction expressed in Escherichia coli measured after overnight incubation by ELISA. For orientation: An ELISA detects its analyte on a solid surface through an enzyme-linked reagent.

Data set [3] in a line: Therapeutic index, ratio of CC50 for MDCK cells to EC50 for Influenza A virus A/PR/8/34 (H1N1) infected in MDCK cells. The class given is toxicity, cell-based. Particulars: dog, read-out: Ratio CC50/EC50.

Consider 23 compounds from ChEMBL document CHEMBL4190233, “Exploring the cycloheptathiophene-3-carboxamide scaffold to disrupt the interactions of the influenza polymerase subunits and obtain potent anti-influenza activity” (Eur J Med Chem, 2017).

Molecules are shown by their SMILES.

On to `CSCC[C@H](N)C(=O)N[C@@H](CC(=O)O)C(=O)N[C@H](C(=O)N[C@@H](CC(N)=O)C(=O)N1CCC[C@H]1C(=O)N[C@H](C(=O)N[C@@H](CC(C)C)C(=O)N[C@@H](CC(C)C)C(=O)N[C@@H](Cc1ccccc1)C(=O)N[C@@H](CC(C)C)C(=O)N[C@@H](CCCCN)C(=O)N[C@H](C(=O)N1CCC[C@H]1C(=O)N[C@@H](C)C(=O)N[C@@H](CCC(N)=O)C(=O)O)C(C)C)[C@@H](C)O)C(C)C`, for which the EC50 (commonly the concentration at which the effect is half-maximal) with Influenza A virus is 41 µM. In addition, the CC50 (commonly the concentration at which the toxic effect on the cells reaches its halfway point) at 48 h in data set [1] was over 100 µM.

As to `O=C(Nc1sc2c(c1C(=O)Nc1ccccc1O)CCCCC2)c1ccccn1`, the IC50 (as a rule, the midpoint of a concentration-inhibition curve) in data set [2] was found to be 118 µM. This compound came in with an EC50 in the data set on Influenza A virus of 8.2 µM. Moreover, in data set [1], the CC50 at 48 h was over 250 µM.

The compound `CC(C)(C)NC(=O)c1c(NC(=O)c2ccccc2O)sc2c1CCCCC2` registered a half-inhibitory concentration (IC50) in data set [2] of 156 µM. Besides, the EC50 with Influenza A virus was over 100 µM. Further, in data set [1], the CC50 at 48 h was over 250 µM.

`O=C(Nc1sc2c(c1C(=O)Nc1nccs1)CCCCC2)c1ccccc1O` yielded a half-maximal inhibitory concentration (IC50) in data set [2] of 69 µM. In addition, in the data set on Influenza A virus, the response was half-maximal at 0.18 µM (EC50). In addition, the CC50 at 48 h in data set [1] is over 250 µM. For the same compound, the selectivity ratio in data set [3] is over 1390.

In data set [2], `O=C(Nc1sc2c(c1C(=O)Nc1ccccc1O)CCCCC2)c1ccc(Cl)cc1` came in with an IC50 of 26 µM. The same compound registered an EC50 with Influenza A virus of 1.8 µM. In addition, the CC50 at 48 h in data set [1] stood at 28 µM.

Compound `O=C(Nc1sc2c(c1C(=O)NCc1ccccn1)CCCCC2)c1ccccc1O` came in with an IC50 in data set [2] of 33 µM. For the same compound, the EC50 in the data set on Influenza A virus is over 100 µM. The CC50 at 48 h in data set [1] is over 250 µM.

For `O=C(Nc1sc2c(c1C(=O)Nc1ccccn1)CCCCC2)c1cccc(O)c1`, half-maximal inhibition in data set [2] (IC50) required 23 µM. Further, the EC50 in the data set with Influenza A virus is 22 µM. Moreover, the 50% cytotoxic concentration (CC50) at 48 h in data set [1] was 248 µM.

As for `O=C(Nc1sc2c(c1C(=O)Nc1ccccn1)CCCCC2)c1ccccc1O`, 15 µM corresponded to half-maximal inhibition in data set [2] (IC50). In the data set on Influenza A virus, this compound had an EC50 of 2.6 µM. The CC50 at 48 h in data set [1] is over 250 µM. For the same compound, the selectivity ratio in data set [3] was over 96.

In data set [2], `O=C(Nc1sc2c(c1C(=O)Nc1ccccn1)CCCCC2)c1ccc(O)cc1` registered an IC50 of 26 µM. Moreover, in the data set with Influenza A virus, the EC50 worked out at 19 µM. Also, the CC50 at 48 h in data set [1] is over 250 µM.

In data set [2], `O=C(Nc1sc2c(c1C(=O)NC1CCCCC1)CCCCC2)c1ccccc1O` returned an IC50 of 114 µM. Besides, the EC50 in the data set with Influenza A virus was over 100 µM. In addition, the CC50 at 48 h in data set [1] was 172 µM.

Compound `O=C(Nc1sc2c(c1C(=O)N1CCN(c3ccccn3)CC1)CCCCC2)c1ccccc1O` registered an IC50 in data set [2] of 197 µM. Besides, in the data set on Influenza A virus, the EC50 was over 100 µM. In data set [1], the CC50 at 48 h turned out to be 145 µM.

In turn, `O=C(Nc1sc2c(c1C(=O)NCc1ccccc1)CCCCC2)c1ccccc1O` displayed an IC50 in data set [2] of 191 µM. The same compound had an EC50 in the data set with Influenza A virus of over 100 µM. In data set [1], the CC50 at 48 h is 172 µM.

For the compound `O=C(Nc1sc2c(c1C(=O)Nc1ccc(Cl)cc1)CCCCC2)c1ccccc1O`, half-maximal inhibition in data set [2] (IC50) was put at 18 µM. This compound had an EC50 in the data set on Influenza A virus of 1.2 µM. Besides, the CC50 at 48 h in data set [1] is over 250 µM. In data set [3], the selectivity ratio is over 200.

The compound `O=C(Nc1sc2c(c1C(=O)Nc1ccccc1)CCCCC2)c1ccccc1O` showed an IC50 in data set [2] of 58 µM. For the same compound, the EC50 with Influenza A virus was 30 µM. Moreover, the CC50 at 48 h in data set [1] is over 250 µM.

In the case of `COc1ccccc1C(=O)Nc1sc2c(c1C(=O)Nc1ccccn1)CCCCC2`, in data set [2], inhibition was half-maximal at 22 µM (IC50). Further, in the data set with Influenza A virus, a half-maximal effect (EC50) was put at 86 µM. For the same compound, the CC50 at 48 h in data set [1] is 147 µM.

Take `COc1ccccc1NC(=O)c1c(NC(=O)c2ccc(Cl)cc2)sc2c1CCCCC2`: the half-inhibitory concentration (IC50) in data set [2] was 45 µM. The compound also gave an EC50 in the data set on Influenza A virus of 24 µM. Further, in data set [1], the CC50 at 48 h is over 250 µM.

In data set [2], `CC(C)NC(=O)c1c(NC(=O)c2ccccc2O)sc2c1CCCCC2` gave a half-maximal inhibitory concentration (IC50) of over 200 µM. The EC50 in the data set on Influenza A virus is over 100 µM. Further, the CC50 at 48 h in data set [1] was over 250 µM.

Compound `Nc1ccc(C(=O)Nc2sc3c(c2C(=O)Nc2ccccn2)CCCCC3)cc1` registered an IC50 in data set [2] of 65 µM. Also, the response with Influenza A virus was half-maximal at 0.26 µM (EC50). Moreover, the CC50 at 48 h in data set [1] is over 250 µM.

In data set [2], `Nc1ccccc1C(=O)Nc1sc2c(c1C(=O)Nc1ccccn1)CCCCC2` showed an IC50 of over 200 µM. The compound further registered an EC50 in the data set with Influenza A virus of 101 µM. The CC50 at 48 h in data set [1] was over 250 µM.

The compound `COc1ccccc1C(=O)Nc1sc2c(c1C(=O)Nc1ccc(Cl)cc1)CCCCC2` showed an IC50 in data set [2] of 78 µM. This compound showed an EC50 in the data set with Influenza A virus of 82 µM. Further, the CC50 at 48 h in data set [1] is over 250 µM.

As to `CN1CCN(C(=O)c2c(NC(=O)c3ccccc3O)sc3c2CCCCC3)CC1`, the IC50 in data set [2] is over 200 µM. The compound also returned an EC50 with Influenza A virus of 94 µM. In addition, in data set [1], the CC50 at 48 h is over 250 µM.

Compound `O=C(Nc1sc2c(c1C(=O)Nc1ccc(F)cc1)CCCCC2)c1ccccc1O` had an IC50 in data set [2] of 20 µM. This compound also yielded an EC50 in the data set on Influenza A virus of 1.2 µM. Moreover, the CC50 at 48 h in data set [1] was over 250 µM. Further, in data set [3], the selectivity ratio was over 200.

In the data set with Influenza A virus, `NC(=O)c1ncn([C@@H]2O[C@H](CO)[C@@H](O)[C@H]2O)n1` [RIBAVIRIN] had an EC50 of 10 µM. Further, in data set [1], the half-maximal cytotoxic concentration (CC50) at 48 h is over 250 µM.
